# Published values from different studies.
# Each line is one published result; the experiments were not run side by side.
# Target: Homeodomain-interacting protein kinase 2 (HIPK2, Homo sapiens, UniProt Q9H2X6)
Compound,read-out,mode,technique,concentration,quantity,value
CC/C(=N\NC(=O)NCc1cccc(O)c1)c1ccc(O)c(C)c1O,enzyme activity,inhibitor,,0.1 µM,inhibition,2.1%
N#Cc1ccc(Nc2ccc3[nH]c(=O)[nH]c3c2)c(Cl)c1,cell-free assay,,competition with immobilised ligand,1 µM,remaining binding,100%
COc1cc(-c2cc(-c3ccc(N4CCNCC4)cc3)cnc2C)cc(OC)c1OC,enzyme activity,inhibitor,,1 µM,inhibition,2%
NS(=O)(=O)c1cc(NC(=O)Cc2ccccc2)ccc1Oc1cccc(Cl)c1,cell-free assay,,competition with immobilised ligand,1 µM,remaining binding,62%
O=C(O)c1ccc2c(c1)nc(Nc1ccccc1Cl)c1ncncc12,enzyme activity,inhibitor,radiometric,1 µM,remaining activity,3%
Cc1ccc(Nc2nccc(N(C)c3ccc4c(C)n(C)nc4c3)n2)cc1S(N)(=O)=O,enzyme activity,inhibitor,,0.3 µM,inhibition,7%
COc1ccc2c(c1)O[C@H](c1ccc(OC)c(OC)c1)C[C@@H]2NC(=O)C1(c2ccc3c(c2)OC(F)(F)O3)CC1,cell-free assay,,competition with immobilised ligand,1 µM,remaining binding,98%
CCOc1cc(-c2nncn2C)ccc1Nc1ncc2cc(C)nc(NCC(C)(C)C)c2n1,enzyme activity,inhibitor,FRET,1 µM,inhibition,< 15%
O=C(Nc1ccc(Oc2ccc(F)cc2)cc1)N1CCc2ncccc2[C@H]1c1ccc(F)cc1,cell-free assay,,competition with immobilised ligand,1 µM,remaining binding,79%
COc1cccc(CCNc2nc3cc(C(=O)O)ccc3c3cncnc23)c1,enzyme activity,inhibitor,radiometric,1 µM,remaining activity,22%
Cc1c(NC(=O)c2cc(C(N)=O)nc3cc(F)ccc23)c(C(F)(F)F)nn1Cc1ccc(C#N)cc1,cell-free assay,,competition with immobilised ligand,1 µM,remaining binding,83%
O=C(O)c1ccc2c(c1)nc(Nc1ccc3ccccc3c1)c1ccncc12,enzyme activity,inhibitor,radiometric,1 µM,remaining activity,4%
COc1cc2ncnc(Nc3ccc(Oc4ccccc4)cc3C)c2cc1OC,enzyme activity,inhibitor,,1 µM,inhibition,3%
Cc1ccc(NC(=O)c2ccc(CN3CCN(C)CC3)cc2)cc1Nc1nc(-c2cccnc2)cs1,cell-free assay,,,0.5 µM,remaining signal,90.8%
COc1cc2nccc(Oc3ccc(NC(=O)c4c5n(n(-c6ccc(F)cc6)c4=O)CCCC5)cc3)c2cc1OC,enzyme activity,inhibitor,,0.1 µM,inhibition,10%
COc1cc(-c2cn(C3CCc4c(F)cccc4N(CC(F)(F)F)C3=O)nn2)ccc1-n1cnc(C)c1 (stereo not drawn),cell-free assay,,competition with immobilised ligand,1 µM,remaining binding,100%
N#Cc1cccc(Nc2nc3cc(C(=O)O)ccc3c3cncnc23)c1,enzyme activity,inhibitor,radiometric,1 µM,remaining activity,3%
Cc1ccc(NC(=O)c2ccc(C)c(C(F)(F)F)c2)cc1C#Cc1nn(C2CCC(O)CC2)c2ncnc(N)c12 (stereo not drawn),cell-free assay,,,10 µM,remaining signal,99%
CNC(=O)Nc1ccc2c(c1)CC[C@@]21OC(=O)N(CC(=O)N(Cc2ccc(F)cc2)[C@@H](C)C(F)(F)F)C1=O,cell-free assay,,competition with immobilised ligand,1 µM,remaining binding,95%
N#Cc1cccc(Nc2nc3cc(C(=O)O)ccc3c3cnccc23)c1,enzyme activity,inhibitor,radiometric,1 µM,remaining activity,-1%
O=C1NC(c2ccccn2)Sc2ccccc21 (stereo not drawn),cell-free assay,,competition with immobilised ligand,1 µM,remaining binding,80%
O=C(O)c1ccc2c(c1)nc(NCCc1cccc(Cl)c1)c1ccncc12,enzyme activity,inhibitor,radiometric,1 µM,remaining activity,20%
CCN(CC)CCNC(=O)c1c(C)[nH]c(/C=C2\C(=O)Nc3ccc(F)cc32)c1C,enzyme activity,inhibitor,,10 µM,inhibition,89%
O=C(O)c1ccc2c(c1)nc(Nc1ccc(F)c(Cl)c1)c1ncncc12,enzyme activity,inhibitor,radiometric,1 µM,remaining activity,2%
O=C1NC(=O)c2cc(Nc3ccc(F)cc3)c(Nc3ccc(F)cc3)cc21,cell-free assay,,,0.5 µM,remaining signal,96.6%
O=C(O)c1ccc2c(c1)nc(NCc1ccccc1)c1ncncc12,enzyme activity,inhibitor,radiometric,1 µM,remaining activity,39%
Cc1cc(NC(=O)c2cccc3cc(-c4cccc5[nH]nc(N)c45)ccc23)ccc1F,enzyme activity,inhibitor,,0.1 µM,activity vs control,103%
